Test results published in paper PMC10251802 (Journal of Enzyme Inhibition and Medicinal Chemistry, 2023).
Several values for one entry are separate records, joined by “and”; a condition that tells them apart may be missing. Identical values can stand only once. Like-named read-outs stand apart in the source and are kept apart here. Blank lines part the entries; values can stand above or below the molecule they belong to.

Tests used:
A549 = test: MTT anti-proliferative assay, A549; format: cell-based, human
MCF-7 = test: MTT anti-proliferative assay, MCF-7; format: cell-based, human
EGFR^WT = EGFR^WT (Homo sapiens, UniProt P00533); test: EGFR^WT kinase inhibition; format: biochemical
EGFR^WT, sequence (P00533 25-1210): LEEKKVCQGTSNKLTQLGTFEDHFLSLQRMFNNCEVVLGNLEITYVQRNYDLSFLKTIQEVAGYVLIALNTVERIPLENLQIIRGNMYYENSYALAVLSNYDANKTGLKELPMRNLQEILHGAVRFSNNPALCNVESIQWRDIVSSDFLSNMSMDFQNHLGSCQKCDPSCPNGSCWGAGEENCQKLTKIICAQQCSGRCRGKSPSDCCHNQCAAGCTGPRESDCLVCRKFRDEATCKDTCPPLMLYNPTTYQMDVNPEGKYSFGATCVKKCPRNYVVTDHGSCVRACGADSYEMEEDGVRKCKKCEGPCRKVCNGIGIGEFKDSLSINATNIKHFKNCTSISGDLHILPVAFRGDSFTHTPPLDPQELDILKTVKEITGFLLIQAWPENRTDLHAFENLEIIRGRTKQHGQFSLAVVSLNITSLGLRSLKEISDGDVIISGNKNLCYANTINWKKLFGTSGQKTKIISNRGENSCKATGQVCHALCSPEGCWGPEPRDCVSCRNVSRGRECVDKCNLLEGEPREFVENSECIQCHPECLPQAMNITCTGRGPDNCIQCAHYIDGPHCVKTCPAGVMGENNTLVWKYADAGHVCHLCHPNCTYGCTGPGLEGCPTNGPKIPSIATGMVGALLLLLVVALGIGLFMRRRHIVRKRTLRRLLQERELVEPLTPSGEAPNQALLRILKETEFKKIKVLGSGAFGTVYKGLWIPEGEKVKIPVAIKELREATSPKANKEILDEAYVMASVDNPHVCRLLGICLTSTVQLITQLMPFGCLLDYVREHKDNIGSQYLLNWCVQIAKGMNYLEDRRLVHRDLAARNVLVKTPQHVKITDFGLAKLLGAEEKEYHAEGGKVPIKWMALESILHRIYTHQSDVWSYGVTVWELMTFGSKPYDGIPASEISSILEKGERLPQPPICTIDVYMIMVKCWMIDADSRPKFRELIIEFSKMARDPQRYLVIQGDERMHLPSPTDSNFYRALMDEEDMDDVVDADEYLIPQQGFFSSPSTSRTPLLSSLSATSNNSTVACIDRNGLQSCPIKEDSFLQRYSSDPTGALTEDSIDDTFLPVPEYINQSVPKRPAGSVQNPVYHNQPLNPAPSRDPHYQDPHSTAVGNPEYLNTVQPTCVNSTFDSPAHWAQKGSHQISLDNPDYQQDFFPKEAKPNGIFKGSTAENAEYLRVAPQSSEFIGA

EGFR^T790M = EGFR^T790M (Homo sapiens, UniProt P00533, T790M); test: EGFR^T790M kinase inhibition; format: biochemical
EGFR^T790M, sequence (P00533 25-1210 T790M): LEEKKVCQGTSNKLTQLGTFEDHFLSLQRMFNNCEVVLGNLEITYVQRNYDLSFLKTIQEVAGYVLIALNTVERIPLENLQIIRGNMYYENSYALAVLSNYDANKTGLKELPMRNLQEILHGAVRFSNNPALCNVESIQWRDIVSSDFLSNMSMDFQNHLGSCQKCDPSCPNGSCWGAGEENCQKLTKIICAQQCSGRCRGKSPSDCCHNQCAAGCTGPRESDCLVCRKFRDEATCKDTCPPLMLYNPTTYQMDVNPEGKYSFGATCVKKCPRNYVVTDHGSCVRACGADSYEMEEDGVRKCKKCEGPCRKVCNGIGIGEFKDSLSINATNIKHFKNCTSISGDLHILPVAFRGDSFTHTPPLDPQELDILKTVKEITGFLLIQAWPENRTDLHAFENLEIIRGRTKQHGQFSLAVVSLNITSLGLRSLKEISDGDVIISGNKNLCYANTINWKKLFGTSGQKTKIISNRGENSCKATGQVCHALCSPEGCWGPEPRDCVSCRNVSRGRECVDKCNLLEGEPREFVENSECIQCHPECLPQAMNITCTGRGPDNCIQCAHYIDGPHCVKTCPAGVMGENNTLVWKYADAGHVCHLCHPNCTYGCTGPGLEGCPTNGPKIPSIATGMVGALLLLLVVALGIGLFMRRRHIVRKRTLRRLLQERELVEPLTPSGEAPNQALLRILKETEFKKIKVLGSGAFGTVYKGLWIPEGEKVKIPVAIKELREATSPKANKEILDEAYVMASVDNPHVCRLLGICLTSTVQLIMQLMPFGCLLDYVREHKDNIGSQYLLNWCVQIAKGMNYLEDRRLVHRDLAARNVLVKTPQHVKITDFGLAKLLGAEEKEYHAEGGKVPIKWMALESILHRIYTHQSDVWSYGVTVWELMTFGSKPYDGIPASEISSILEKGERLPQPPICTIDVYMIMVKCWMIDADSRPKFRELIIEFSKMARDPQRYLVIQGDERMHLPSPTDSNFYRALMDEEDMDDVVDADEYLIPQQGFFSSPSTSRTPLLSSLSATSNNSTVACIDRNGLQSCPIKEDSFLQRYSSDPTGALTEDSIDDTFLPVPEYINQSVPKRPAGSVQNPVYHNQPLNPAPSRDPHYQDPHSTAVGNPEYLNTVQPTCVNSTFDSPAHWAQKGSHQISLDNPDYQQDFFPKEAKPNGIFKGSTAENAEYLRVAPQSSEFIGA

A549 cells [1] = test: Cell cycle analysis by flow cytometry; format: cell-based, human; conditions: A549, 17.79 µM, 72 h
Procedure, shortened: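 A549 cells were exposed to the test compound at 17.79 μM for 72 h, with untreated A549 cells as comparator. Cell-cycle distribution was read by flow cytometry as the percentage of the population in Sub-G1, G1, S and G2/M phases.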

A549 cells [2] = test: Apoptosis analysis, Annexin-V/propidium iodide staining; format: cell-based, human; conditions: A549, 17.79 µM, 72 h
Procedure, shortened: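 Annexin-V-FITC/propidium iodide double staining of A549 cells exposed to the test compound (17.79 μM, 72 h), analysed by flow cytometry.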

BAX and Bcl-2 genes = test: BAX and Bcl-2 gene expression by quantitative RT-PCR; format: cell-based, human; conditions: A549, 17.79 µM, 72 h
WI-38 = test: Safety assay; conditions: for IC50: Homo sapiens, WI-38, read-out: Cell lines IC50 WI-38
[3] = Homo sapiens, A549, read-out: Cell lines IC50 A549
[4] = Homo sapiens, MCF7, read-out: Cell lines IC50 MCF-7

Molecule: CC1CCc2c(sc3ncnc(Nc4ccc(N)cc4)c23)C1 (centres unmarked) [5d, N^1-(7-Methyl-5,6,7,8-tetrahydro[1]benzothieno[2,3-d]pyrimidin-4-yl)benzene-1,4-diamine]
IC50 (A549; [3]): 34.8 µM
IC50 (MCF-7; [4]): 35.5 µM

Molecule: CC1CCc2c(sc3ncnc(Nc4ccc(S(N)(=O)=O)cc4)c23)C1 (centres unmarked) [5f, 4-((7-Methyl-5,6,7,8-tetrahydrobenzo[4,5]thieno[2,3-d]pyrimidin-4-yl)amino)benzene sulphonamide]
IC50 (A549; [3]): 17.5 µM
IC50 (MCF-7; [4]): 21.4 µM
IC50 (EGFR^WT): 0.0356 µM

Molecule: CC1CCc2c(sc3ncnc(NNC(N)=S)c23)C1 (centres unmarked) [7a, 2–(7-Methyl-5,6,7,8-tetrahydro[1]benzothieno[2,3-d]pyrimidin-4-yl)hydrazine carbothioamide]
IC50 (A549; [3]): 28.7 µM
IC50 (MCF-7; [4]): 35.7 µM

Molecule: CC1CCc2c(sc3ncnc(NN)c23)C1 (centres unmarked) [7b, 4-Hydrazinyl-7-methyl-5,6,7,8-tetrahydro[1]benzothieno[2,3-d]pyrimidine]
IC50 (A549; [3]): 18.4 µM
IC50 (MCF-7; [4]): 23.7 µM

More lines, main results first:

IC50 (A549; [3]): 20.6 µM
IC50 (MCF-7; [4]): 29.3 µM
Molecule: CC1CCc2c(sc3ncnc(Nc4ccc(Cl)cc4)c23)C1 (centres unmarked) [5a, N-(4-Chlorophenyl)-7-methyl-5,6,7,8-tetrahydrobenzo[4,5]thieno[2,3-d]pyrimidin-4-amine]

IC50 (A549; [3]): 17.8 µM
IC50 (MCF-7; [4]): 22.7 µM
IC50 (EGFR^WT): 0.0372 µM
IC50 (EGFR^T790M): 0.204 µM
Molecule: CC1CCc2c(sc3ncnc(Nc4ccccc4F)c23)C1 (centres unmarked) [5b, N-(2-Fluorophenyl)-7-methyl-5,6,7,8-tetrahydrobenzo[4,5]thieno[2,3-d]pyrimidin-4-amine]
Cell cycle distribution % G2/M (A549 cells [1]): 38.61% and 38.61 ± 2.11 %
Cell cycle distribution %G1 (A549 cells [1]): 23.19% and 23.19 ± 2.18 %
Cell cycle distribution %S (A549 cells [1]): 37.66% and 37.66 ± 4.19 %
Cell cycle distribution %Sub-G1 (A549 cells [1]): 0.54% and 0.54 ± 0.09%
Apoptosis Early (right bottom) (A549 cells [2]): 17.84% and 17.84 ± 3.68%
Apoptosis Late (right top) (A549 cells [2]): 45.71% and 45.71 ± 5.77 %
Necrosis (left top) (A549 cells [2]): 2.12 ± 0.11
Viable (left bottom) (A549 cells [2]): 34.33 ± 2.20
BAX/Bcl-2 ratio (BAX and Bcl-2 genes; control set to 1): 8.3 fold change and 8.35 ± 1.09 fold change
Gene expression BAX (BAX and Bcl-2 genes; control set to 1): 3 fold change and 2.97 ± 0.14 fold change
Gene expression Bcl-2 (BAX and Bcl-2 genes; control set to 1): 0.37 ± 0.06 fold change
downregulation of the Bcl-2 gene (BAX and Bcl-2 genes; vs untreated cells): 3 fold
IC50 (WI-38): 70.1 µM
times safer against WI-38 than erlotinib (WI-38; ratio of WI-38 IC50 values vs erlotinib): 2.5 fold

IC50 (A549; [3]): 27.1 µM
IC50 (MCF-7; [4]): 30 µM
Molecule: COc1ccc(Nc2ncnc3sc4c(c23)CCC(C)C4)cc1 (centres unmarked) [5c, N-(4-Methoxyphenyl)-7-methyl-5,6,7,8-tetrahydrobenzo[4,5]thieno[2,3-d]pyrimidin-4-amine]

IC50 (A549; [3]): 19.9 µM
IC50 (MCF-7; [4]): 29.2 µM
Molecule: CC1CCc2c(sc3ncnc(Nc4ccccc4S(N)(=O)=O)c23)C1 (centres unmarked) [5e, 2-((7-Methyl-5,6,7,8-tetrahydrobenzo[4,5]thieno[2,3-d]pyrimidin-4-yl)amino)benzene sulphonamide]

IC50 (A549; [3]): 4.18 µM
IC50 (MCF-7; [4]): 14.3 µM
Molecule: C#Cc1cccc(Nc2ncnc3cc(OCCOC)c(OCCOC)cc23)c1 [Erlotinib, reference compound]
IC50 (WI-38): 28.5 µM

IC50 (A549; read-out: Cell lines IC50 A549, MTT, mean of three experiments): 21.2 µM
IC50 (MCF-7; read-out: Cell lines IC50 MCF-7, MTT, mean of three experiments): 26.6 µM
Molecule: N-((7-Methyl-5,6,7,8-tetrahydro[1]benzothieno[2,3-d]pyrimidin-4-yl)methyl) aniline [compound 6]
